Reference: ChEMBL document CHEMBL3632499, “Synthesis and Antiproliferative Activity Evaluation of the Disulfide-Containing Cyclic Peptide Thiochondrilline C and Derivatives” (J Nat Prod, 2015)
Converted amounts (≈) assume the structure as drawn.

What was measured:
M14 = assay: Antiproliferative activity against human M14 cells; type: functional; details: read-out: LC50 (the source's name)
Method in brief: (§1)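 Profiled in the National Cancer Institute 60 cancer cell line screen. Reported GI50 is the concentration giving 50% growth inhibition, TGI the concentration giving total growth inhibition, and LC50 the concentration giving 50% net cell killing. Values are averages ± SEM from two independent determinations.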

MDA-MB-435 = assay: Antiproliferative activity against human MDA-MB-435 cells; type: functional; method in brief: as §1
SK-MEL-2 = assay: Antiproliferative activity against human SK-MEL-2 cells; type: functional; method in brief: as §1
SK-MEL-28 = assay: Antiproliferative activity against human SK-MEL-28 cells; type: functional; method in brief: as §1
SK-MEL-5 = assay: Antiproliferative activity against human SK-MEL-5 cells; type: functional; method in brief: as §1
UACC-257 = assay: Antiproliferative activity against human UACC257 cells; type: functional
Method in brief: (§2)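 Run in the National Cancer Institute 60 cancer cell line panel. Read-outs: GI50, the concentration causing 50% growth inhibition; TGI, the concentration causing total growth inhibition; LC50, the concentration causing 50% net cell killing. Values are averages ± SEM from two independent determinations.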

UACC-62 = assay: Antiproliferative activity against human UACC62 cells; type: functional; method in brief: as §2
IGROV-1 = assay: Antiproliferative activity against human IGROV1 cells; type: functional; method in brief: as §1
OVCAR-3 = assay: Antiproliferative activity against human OVCAR3 cells; type: functional; method in brief: as §1
OVCAR-4 = assay: Antiproliferative activity against human OVCAR4 cells; type: functional; method in brief: as §1
OVCAR-5 = assay: Antiproliferative activity against human OVCAR5 cells; type: functional; method in brief: as §1
OVCAR-8 = assay: Antiproliferative activity against human OVCAR8 cells; type: functional; method in brief: as §1
[1] = Antiproliferative activity against human NCI-ADR-RES cells; type: functional; method in brief: as §1
SK-OV-3 = assay: Antiproliferative activity against human SKOV3 cells; type: functional; method in brief: as §1
786-0 = assay: Antiproliferative activity against human 786-0 cells; type: functional; method in brief: as §1
A498 = assay: Antiproliferative activity against human A498 cells; type: functional; method in brief: as §1
ACHN = assay: Antiproliferative activity against human ACHN cells; type: functional; method in brief: as §1
CAKI-1 = assay: Antiproliferative activity against human Caki1 cells; type: functional; method in brief: as §1
[2] = Antiproliferative activity against human RXF393 cells; type: functional; method in brief: as §1
SN12C = assay: Antiproliferative activity against human SN12C cells; type: functional; method in brief: as §1
TK-10 = assay: Antiproliferative activity against human TK10 cells; type: functional; method in brief: as §2
UO-31 = assay: Antiproliferative activity against human UO31 cells; type: functional; method in brief: as §2
PC-3 = assay: Antiproliferative activity against human PC3 cells; type: functional; method in brief: as §1
DU-145 = assay: Antiproliferative activity against human DU145 cells; type: functional; method in brief: as §1
MCF7 = assay: Antiproliferative activity against human MCF7 cells; type: functional; method in brief: as §1
MDA-MB-231 = assay: Antiproliferative activity against human MDA-MB-231 cells; type: functional; method in brief: as §1
[3] = Antiproliferative activity against human Hs 578T cells; type: functional; method in brief: as §1
[4] = Antiproliferative activity against human BT549 cells; type: functional; method in brief: as §1
T47D = assay: Antiproliferative activity against human T47D cells; type: functional; method in brief: as §2
MDA-MB-468 = assay: Antiproliferative activity against human MDA-MB-468 cells; type: functional; method in brief: as §1
[5] = Half life in mouse liver microsomes; type: ADME
[6] = Half life in mouse plasma; type: ADME, cell-free
[7] = Apparent permeability of the compound from apical to basolateral side in human Caco2 cells; type: ADME, cell-based; details: Caco-2
[8] = Apparent permeability of the compound from basolateral to apical side in human Caco2 cells; type: ADME, cell-based; details: Caco-2
[9] = Aqueous solubility of the compound; type: physicochemical; details: buffer
[10] = read-out: LC50 (the source's name)

SMILES: C[C@H](NC(=O)[C@@H]1CSSC[C@@H](NC(=O)c2nc3ccccc3cc2O)C(=O)NCC(=O)N1C)c1ccccc1
- CC50 (M14): > 50 µM
- GI50 (MDA-MB-435): 0.8 µM
- TGI (MDA-MB-435): 6.6 µM
- CC50 (MDA-MB-435; [10]): 22 µM
- GI50 (SK-MEL-2): 2.6 µM
- TGI (SK-MEL-2): 10.1 µM
- CC50 (SK-MEL-2; [10]): 27.1 µM
- GI50 (SK-MEL-28): 0.9 µM
- TGI (SK-MEL-28): 9.9 µM
- CC50 (SK-MEL-28; [10]): 31.8 µM
- GI50 (SK-MEL-5): 0.6 µM
- TGI (SK-MEL-5): 3.8 µM
- CC50 (SK-MEL-5; [10]): 15.6 µM
- GI50 (UACC-257): 8.3 µM
- TGI (UACC-257): 27.8 µM
- CC50 (UACC-257; [10]): > 50 µM
- GI50 (UACC-62): 5.7 µM
- TGI (UACC-62): 13.3 µM
- CC50 (UACC-62; [10]): 30.2 µM
- GI50 (IGROV-1): 4 µM
- TGI (IGROV-1): 12.9 µM
- CC50 (IGROV-1; [10]): 37.6 µM
- GI50 (OVCAR-3): 0.6 µM
- TGI (OVCAR-3): 1.4 µM
- CC50 (OVCAR-3; [10]): 3.1 µM
- GI50 (OVCAR-4): 8 µM
- TGI (OVCAR-4): 18.4 µM
- CC50 (OVCAR-4; [10]): 42.4 µM
- GI50 (OVCAR-5): 5.2 µM
- TGI (OVCAR-5): 12.6 µM
- CC50 (OVCAR-5; [10]): 29.6 µM
- GI50 (OVCAR-8): 5.2 µM
- TGI (OVCAR-8): 17.8 µM
- CC50 (OVCAR-8; [10]): > 50 µM
- GI50 [1]: 11 µM
- TGI [1]: > 50 µM
- CC50 [1, 10]: > 50 µM
- GI50 (SK-OV-3): 5.8 µM
- TGI (SK-OV-3): 21.3 µM
- CC50 (SK-OV-3; [10]): > 50 µM
- GI50 (786-0): 2.5 µM
- TGI (786-0): 9.8 µM
- CC50 (786-0; [10]): 33.5 µM
- GI50 (A498): 15 µM
- TGI (A498): 33.5 µM
- CC50 (A498; [10]): > 50 µM
- GI50 (ACHN): 4.9 µM
- TGI (ACHN): 13 µM
- CC50 (ACHN; [10]): 31.5 µM
- GI50 (CAKI-1): 7.3 µM
- TGI (CAKI-1): 18.5 µM
- CC50 (CAKI-1; [10]): 47.4 µM
- GI50 ([2]; RXF 393): 1.3 µM
- TGI ([2]; RXF 393): 3.1 µM
- CC50 ([2]; RXF 393, read-out: LC50 (the source's name)): 13 µM
- GI50 (SN12C): 5.6 µM
- TGI (SN12C): 14.1 µM
- CC50 (SN12C; [10]): 35.4 µM
- GI50 (TK-10): 8.1 µM
- TGI (TK-10): 15.4 µM
- CC50 (TK-10; [10]): 29.7 µM
- GI50 (UO-31): 5.8 µM
- TGI (UO-31): 13.3 µM
- CC50 (UO-31; [10]): 30.8 µM
- GI50 (PC-3): 6.1 µM
- TGI (PC-3): 13.5 µM
- CC50 (PC-3; [10]): 30.3 µM
- GI50 (DU-145): 5.8 µM
- TGI (DU-145): 12.7 µM
- CC50 (DU-145; [10]): 27.7 µM
- GI50 (MCF7): 0.9 µM
- TGI (MCF7): 2.6 µM
- CC50 (MCF7; [10]): 16.1 µM
- GI50 (MDA-MB-231): 1.9 µM
- TGI (MDA-MB-231): 7.9 µM
- CC50 (MDA-MB-231; [10]): 26 µM
- GI50 [3]: 11.3 µM
- TGI [3]: 34.5 µM
- CC50 [3, 10]: > 50 µM
- GI50 ([4]; BT-549): 6.9 µM
- TGI ([4]; BT-549): 16.1 µM
- CC50 ([4]; BT-549, read-out: LC50 (the source's name)): 37.6 µM
- GI50 (T47D): 1.1 µM
- TGI (T47D): 3.8 µM
- CC50 (T47D; [10]): 24.8 µM
- GI50 (MDA-MB-468): 6 µM
- TGI (MDA-MB-468): 13.3 µM
- CC50 (MDA-MB-468; [10]): 29.8 µM
- half-life [5]: 0.45 h
- half-life [6]: 4.9 h
- Papp A→B [7]: 0.011 ×10⁻⁶ cm/s
- Papp B→A [8]: 0.062 ×10⁻⁶ cm/s
- solubility [9]: 4.5 µg/mL (≈ 7.93 µM)
